ChEMBL document CHEMBL5528045, “Discovery of Orally Bioavailable FmlH Lectin Antagonists as Treatment for Urinary Tract Infections” (J Med Chem, 2024)
pIC50: −log10 of the molar value.

Experiments:
FmlH (Escherichia coli) = assay: Inhibition of C-terminal 6His-tagged biotinylated FmIH (Escherichia coli CFT073) expressed in Escherichia coli C600 cells incubated for 1 hr
[1] = Initial plasma concentration in mouse at 3 mg/kg, iv by LC-MS/MS method; type: ADME, organism-based
Method in brief: (§1)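 Single dose in mice, given 3 mg/kg intravenously or 10 mg/kg orally. Plasma was followed over 8 h, and the mean plasma concentration-time profile was used. Oral bioavailability (%F) was calculated from the IV and PO exposures.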

[2] = Half-life in mouse at 3 mg/kg, iv by LC-MS/MS method; type: ADME, organism-based; conditions: in vivo
Method in brief: as §1

[3] = Volume of distribution at steady state in mouse at 3 mg/kg, iv by LC-MS/MS method; type: ADME, organism-based; conditions: in vivo, read-out: Vdss
Method in brief: as §1

[4] = Clearance in mouse at 3 mg/kg, iv by LC-MS/MS method; type: ADME, organism-based; conditions: in vivo
Method in brief: as §1

[5] = Tlast in mouse at 3 mg/kg, iv by LC-MS/MS method; type: ADME, organism-based; conditions: in vivo
Method in brief: as §1

[6] = AUC(0 to last) in mouse at 3 mg/kg, iv by LC-MS/MS method; type: ADME, organism-based; conditions: in vivo
Method in brief: as §1

[7] = AUCinfinity in mouse at 3 mg/kg, iv by LC-MS/MS method; type: ADME, organism-based; conditions: in vivo
Method in brief: as §1

[8] = Mean residence time(0 to last) in mouse at 3 mg/kg, iv by LC-MS/MS method; type: ADME, organism-based; conditions: in vivo
Method in brief: as §1

[9] = Mean residence time(0 to infinity) in mouse at 3 mg/kg, iv by LC-MS/MS method; type: ADME, organism-based; conditions: in vivo
Method in brief: as §1

[10] = AUCextra in mouse at 3 mg/kg, iv by LC-MS/MS method; type: ADME, organism-based; conditions: in vivo
Method in brief: as §1

[11] = AUMCextra in mouse at 3 mg/kg, iv by LC-MS/MS method; type: ADME, organism-based; conditions: in vivo
Method in brief: as §1

[12] = Cmax in mouse at 10 mg/kg, po by LC-MS/MS method; type: ADME, organism-based; conditions: in vivo
Method in brief: as §1

[13] = Tmax in mouse at 10 mg/kg, po by LC-MS/MS method; type: ADME, organism-based; conditions: in vivo
Method in brief: as §1

[14] = Half life in mouse at 10 mg/kg, po by LC-MS/MS method; type: ADME, organism-based; conditions: in vivo
Method in brief: as §1

[15] = AUC(0 to last) in mouse at 10 mg/kg, po by LC-MS/MS method; type: ADME, organism-based; conditions: in vivo
Method in brief: as §1

[16] = AUC(0 to infinity) in mouse at 10 mg/kg, po by LC-MS/MS method; type: ADME, organism-based; conditions: in vivo
Method in brief: as §1

[17] = MRT(0 to last) in mouse at 10 mg/kg, po by LC-MS/MS method; type: ADME, organism-based; conditions: in vivo
Method in brief: as §1

[18] = MRT(0 to infinity) in mouse at 10 mg/kg, po by LC-MS/MS method; type: ADME, organism-based; conditions: in vivo
Method in brief: as §1

[19] = AUCextra in mouse at 10 mg/kg, po by LC-MS/MS method; type: ADME, organism-based; conditions: in vivo
Method in brief: as §1

[20] = AUMCextra in mouse at 10 mg/kg, po by LC-MS/MS method; type: ADME, organism-based; conditions: in vivo
Method in brief: as §1

[21] = Oral bioavailability in mouse at 10 mg/kg by LC-MS/MS method; type: ADME, organism-based; conditions: in vivo
Method in brief: as §1

[22] = Tlast in mouse at 10 mg/kg, po by LC-MS/MS method; type: ADME, organism-based; conditions: in vivo
Method in brief: as §1

[23] = Drug concentration in mouse urine at 2 mg/kg, po measured at 24 hrs by HPLC-MS/MS analysis; type: ADME, organism-based; conditions: read-out: Ct
Method in brief: (§2)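 9-week-old C3H/HeN mice, n=5 per dose group, were dosed once by oral gavage. The compound was in 1% methyl cellulose, vortexed, sonicated 20 min, warmed at 50 °C for 10 min and vortexed again just before dosing. Mean urine concentration is reported.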

[24] = Drug concentration in mouse urine at 20 mg/kg, po measured at 24 hrs by HPLC-MS/MS analysis; type: ADME, organism-based; conditions: read-out: Ct
Method in brief: as §2

Compound: CC(=O)N[C@H]1[C@H](Oc2cccc(C(F)(F)F)c2-c2cccc(NS(C)(=O)=O)c2)O[C@H](CO)[C@H](O)[C@@H]1O
- pIC50 (FmlH (Escherichia coli)): 7.46

Compound: CC(=O)N[C@H]1[C@H](Oc2ccccc2-c2cccc(NS(C)(=O)=O)c2)O[C@H](CO)[C@H](O)[C@@H]1O
- pIC50 (FmlH (Escherichia coli)): 6.64

Compound: CS(=O)(=O)Nc1cccc(-c2ccccc2O[C@@H]2O[C@H](CO)[C@H](O)[C@H](O)[C@H]2O)c1
- pIC50 (FmlH (Escherichia coli)): 5.80

Compound: CS(=O)(=O)Nc1cccc(-c2ccccc2C[C@@H]2O[C@H](CO)[C@H](O)[C@H](O)[C@H]2[N+](=O)[O-])c1
- pIC50 (FmlH (Escherichia coli)): < 4.30

Compound: CC(=O)N[C@H]1[C@H](Oc2cccc(C(F)(F)F)c2-c2ccc(F)c(NS(C)(=O)=O)c2)O[C@H](CO)[C@H](O)[C@@H]1O
- pIC50 (FmlH (Escherichia coli)): 6.05

Compound: CC(=O)N[C@H]1[C@H](Oc2cccc(C(F)(F)F)c2-c2cc(F)cc(C#N)c2)O[C@H](CO)[C@H](O)[C@@H]1O
- pIC50 (FmlH (Escherichia coli)): 5.70

Compound: CC(=O)N[C@H]1[C@H](Oc2cccc(C(F)(F)F)c2-c2cccc(F)c2)O[C@H](CO)[C@H](O)[C@@H]1O
- pIC50 (FmlH (Escherichia coli)): 6.32

Compound: CC(=O)N[C@H]1[C@H](Oc2cccc(C(F)(F)F)c2-c2cccc(F)c2F)O[C@H](CO)[C@H](O)[C@@H]1O
- pIC50 (FmlH (Escherichia coli)): 6.23

Compound: CC(=O)N[C@H]1[C@H](Oc2cccc(C(F)(F)F)c2-c2ccc(F)c(F)c2F)O[C@H](CO)[C@H](O)[C@@H]1O
- pIC50 (FmlH (Escherichia coli)): 6.15

Compound: CC(=O)N[C@H]1[C@H](Oc2cccc(C(F)(F)F)c2-c2cccc(C(=O)NS(C)(=O)=O)c2)O[C@H](CO)[C@H](O)[C@@H]1O
- pIC50 (FmlH (Escherichia coli)): 6.51

Compound: CS(=O)(=O)Nc1cccc(-c2ccccc2C[C@@H]2O[C@H](CO)[C@H](O)[C@H](O)[C@H]2O)c1
- pIC50 (FmlH (Escherichia coli)): 4.82

Compound: CC(=O)N[C@@H]1[C@@H](O)[C@@H](O)[C@@H](CO)O[C@H]1C(=O)Nc1ccccc1-c1cccc(NS(C)(=O)=O)c1
- pIC50 (FmlH (Escherichia coli)): 5.16

Compound: CC(=O)N[C@H]1[C@H](Oc2cccc(C(F)(F)F)c2-c2cc(F)cc(C(F)(F)F)c2)O[C@H](CO)[C@H](O)[C@@H]1O
- pIC50 (FmlH (Escherichia coli)): 5.05

Compound: CC(=O)N[C@@H]1[C@@H](O)[C@@H](O)[C@@H](CO)O[C@H]1Cc1ccccc1-c1cccc(NS(C)(=O)=O)c1
- pIC50 (FmlH (Escherichia coli)): 4.82

Compound: CC(=O)N[C@H]1[C@H](Oc2cccc(C(F)(F)F)c2-c2ccc(F)c(NS(=O)(=O)c3ccccc3)c2)O[C@H](CO)[C@H](O)[C@@H]1O
- pIC50 (FmlH (Escherichia coli)): 6.72

Compound: CC(=O)N[C@H]1[C@H](Oc2cccc(C(F)(F)F)c2-c2ccc3ccn(S(C)(=O)=O)c3c2)O[C@H](CO)[C@H](O)[C@@H]1O
- pIC50 (FmlH (Escherichia coli)): 6.22

Compound: CC(=O)N[C@H]1[C@H](Oc2cccc(C(F)(F)F)c2-c2cc(F)cc(F)c2)O[C@H](CO)[C@H](O)[C@@H]1O
- pIC50 (FmlH (Escherichia coli)): 5.22

Compound: CC(=O)N[C@H]1[C@H](Oc2cccc(C(F)(F)F)c2-c2cc(C#N)cc(C(F)(F)F)c2)O[C@H](CO)[C@H](O)[C@@H]1O
- pIC50 (FmlH (Escherichia coli)): 5.22

Compound: CC(=O)N[C@H]1[C@H](Oc2cccc(C(F)(F)F)c2-c2ccc(F)cc2F)O[C@H](CO)[C@H](O)[C@@H]1O
- pIC50 (FmlH (Escherichia coli)): 6.49

Compound: CC(=O)N[C@H]1[C@H](Oc2cccc(C(F)(F)F)c2-c2cccc(CC#N)c2)O[C@H](CO)[C@H](O)[C@@H]1O
- pIC50 (FmlH (Escherichia coli)): 6.10

Compound: CC(=O)N[C@H]1[C@H](Oc2cccc(C(F)(F)F)c2-c2ccc(F)c(F)c2)O[C@H](CO)[C@H](O)[C@@H]1O
- C0 [1]: 3190 ng/mL
- half-life [2]: 1.26 h
- Vd [3]: 2.39 L/kg
- clearance [4]: 28 mL/min/kg
- Tlast [5]: 8 h
- AUC(0-t) [6]: 1790 ng·h/mL
- AUC(0-inf) [7]: 1810 ng·h/mL
- MRT last [8]: 1.34 h
- MRT inf [9]: 1.43 h
- %AUCextra [10]: 1.07%
- AUMC [11]: 7.31%
- Cmax [12]: 472 ng/mL
- Tmax [13]: 2.64 h
- half-life [14]: 1.8 h
- AUC(0-t) [15]: 1830 ng·h/mL
- AUC(0-inf) [16]: 1860 ng·h/mL
- MRT last [17]: 3.53 h
- MRT inf [18]: 3.67 h
- %AUCextra [19]: 1.64%
- AUMC [20]: 5.96%
- bioavailability [21]: 30.7%
- pIC50 (FmlH (Escherichia coli)): 6.62

Compound: CC(=O)N[C@H]1[C@H](Oc2cccc(C(F)(F)F)c2-c2cccc(CS(C)(=O)=O)c2)O[C@H](CO)[C@H](O)[C@@H]1O
- pIC50 (FmlH (Escherichia coli)): 6.35

Compound: CS(=O)(=O)Nc1cccc(-c2ccccc2C[C@@H]2O[C@H](CO)[C@H](O)[C@H](O)[C@H]2F)c1
- pIC50 (FmlH (Escherichia coli)): 5.14

Compound: CC(=O)N[C@H]1[C@H](Oc2cccc(C(F)(F)F)c2-c2cccc(N(C)S(=O)(=O)O)c2)O[C@H](CO)[C@H](O)[C@@H]1O
- pIC50 (FmlH (Escherichia coli)): 5.70

Compound: CC(=O)N[C@H]1[C@H](Oc2cccc(C(F)(F)F)c2-c2ccccc2F)O[C@H](CO)[C@H](O)[C@@H]1O
- pIC50 (FmlH (Escherichia coli)): 6.15

Compound: COc1cc(F)cc(-c2c(O[C@@H]3O[C@H](CO)[C@H](O)[C@H](O)[C@H]3NC(C)=O)cccc2C(F)(F)F)c1
- pIC50 (FmlH (Escherichia coli)): 5.22

Compound: CC(=O)N[C@H]1[C@H](Oc2cccc(C(F)(F)F)c2-c2ccc(F)cc2)O[C@H](CO)[C@H](O)[C@@H]1O
- C0 [1]: 4430 ng/mL
- half-life [2]: 1.47 h
- Vd [3]: 1.42 L/kg
- clearance [4]: 13.6 mL/min/kg
- Tlast [5]: 8 h
- AUC(0-t) [6]: 3660 ng·h/mL
- AUC(0-inf) [7]: 3740 ng·h/mL
- MRT last [8]: 1.59 h
- MRT inf [9]: 1.75 h
- %AUCextra [10]: 1.9%
- AUMC [11]: 10.8%
- Cmax [12]: 1480 ng/mL
- Tmax [13]: 2 h
- half-life [14]: 1.92 h
- Tlast [22]: 8 h
- AUC(0-t) [15]: 6070 ng·h/mL
- AUC(0-inf) [16]: 6560 ng·h/mL
- MRT last [17]: 3.18 h
- MRT inf [18]: 3.75 h
- %AUCextra [19]: 7.55%
- AUMC [20]: 21.6%
- bioavailability [21]: 52.7%
- concentration at 24 h [23]: 15.8 ng/mL
- concentration at 24 h [24]: 66.3 ng/mL
- pIC50 (FmlH (Escherichia coli)): 6.72

Compound: COc1cc(-c2c(O[C@@H]3O[C@H](CO)[C@H](O)[C@H](O)[C@H]3NC(C)=O)cccc2C(F)(F)F)cc(C(F)(F)F)c1
- pIC50 (FmlH (Escherichia coli)): 4.74
